Laboratory results as given in ChEMBL document CHEMBL2150881, “JD-5006 and JD-5037: peripherally restricted (PR) cannabinoid-1 receptor blockers related to SLV-319 (Ibipinabant) as metabolic disorder therapeutics devoid of CNS liabilities” (Bioorg Med Chem Lett, 2012).
Active and inactive are the calls of the source. No cut-off for these calls is given here.

Tests used:
[1] = biological target: Cannabinoid receptor 1 (Mus musculus) (UniProt P47746); settings: Cerebellum, 30 mg/kg
[2] = Drug uptake in chow fed mouse brain at 20 mg/kg, po for 3 days measured after 1 hr post last dose; assay type: ADME, organism-based; parameters: dose 20 mg/kg, route oral; settings: read-out: Drug uptake
Summary of the method: (§1)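 Chow-fed mice were dosed orally at 100 or 20 mg/kg for 3 consecutive days. Plasma and brain were taken 1 h after the last dose. Proteins were precipitated with 3× volume ice-cold acetonitrile containing internal standard, then centrifuged 15 min at 4 °C. Analysis by LC/MS/MS against calibrators in plasma or brain homogenate (1000 to 1.6 nM). Brain is given as ng/gm and also as % of plasma.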

Mus musculus [3] = assay: In vivo receptor occupancy at CB1 receptor in mouse hippocampus assessed as inhibition of [3H]SR141716A binding at 30 mg/kg, po for 3 days measured after 1 hr post last dose; assay type: functional
Summary of the method: (§2)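 Chow-fed mice dosed orally once daily at 3 or 30 mg/kg for 3 consecutive days, killed 1 h after the last dose. [3H]SR141716A was given by lateral tail-vein injection 30 min before euthanasia. Hippocampus, cerebellum and brain stem (reference region) were scintillation-counted as DPM/mg. Binding potential = (receptor − reference)/reference. Occupancy (%) = 100 × (vehicle BP − drug BP)/vehicle BP. 5 animals per dose.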

Mus musculus [4] = assay: In vivo receptor occupancy at CB1 receptor in mouse cerebellum assessed as inhibition of [3H]SR141716A binding at 3 mg/kg, po for 3 days measured after 1 hr post last dose; assay type: functional
Summary of the method: as §2

Mus musculus [5] = assay: In vivo receptor occupancy at CB1 receptor in mouse hippocampus assessed as inhibition of [3H]SR141716A binding at 3 mg/kg, po for 3 days measured after 1 hr post last dose; assay type: functional
Summary of the method: as §2

[6] = Plasma concentration in chow fed mouse at 20 mg/kg, po for 3 days measured after 1 hr post last dose; assay type: ADME, organism-based; parameters: dose 20 mg/kg, route oral
Summary of the method: as §1

Mus musculus [7] = assay: Antidiabetic activity in high fat diet-fed diabetes mouse model assessed as […] in insulin sensitivity at 20 mg/kg for 7 days by glucose tolerance test; assay type: functional, organism-based; parameters: dose 20 mg/kg
Mus musculus [8] = assay: Antidiabetic activity in high fat diet-fed diabetes mouse model assessed as reduction in glucose level at 20 mg/kg for 7 days by glucose tolerance test; assay type: functional, organism-based; parameters: dose 20 mg/kg
Summary of the method: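 Mice kept on high-fat diet for 14 weeks were given 20 mg/kg PO for seven days. They were then challenged with glucose at 2 g/kg body weight, and glucose elimination was followed.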

Mus musculus [9] = assay: Antidyslipidemic activity in DIO mouse model assessed as reduction in terminal ALT level at 3 to 30 mg/kg, po for 21 days; assay type: functional; parameters: scale not given: the % may be the effect or the level left; settings: dose mg/kg 3-30
Summary of the method: (§3)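 Diet-induced obese mice dosed orally at 3, 10 and 30 mg/kg for 21 days alongside vehicle controls. Plasma triglycerides, ALT and terminal liver weight were measured at the end of dosing. p-values were given for each dose.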

Mus musculus [10] = assay: Antidyslipidemic activity in DIO mouse model assessed as reduction in terminal liver weight at 3 to 30 mg/kg, po for 21 days; assay type: functional; parameters: scale not given: the % may be the effect or the level left; settings: dose mg/kg 3-30
Summary of the method: as §3

Cannabinoid receptor 1 [11] = biological target: T1, Cannabinoid receptor 1 (Homo sapiens, UniProt P21554); assay: Displacement of 3[H]ligand from recombinant human CB1 receptor
T1 sequence (P21554 whole entry): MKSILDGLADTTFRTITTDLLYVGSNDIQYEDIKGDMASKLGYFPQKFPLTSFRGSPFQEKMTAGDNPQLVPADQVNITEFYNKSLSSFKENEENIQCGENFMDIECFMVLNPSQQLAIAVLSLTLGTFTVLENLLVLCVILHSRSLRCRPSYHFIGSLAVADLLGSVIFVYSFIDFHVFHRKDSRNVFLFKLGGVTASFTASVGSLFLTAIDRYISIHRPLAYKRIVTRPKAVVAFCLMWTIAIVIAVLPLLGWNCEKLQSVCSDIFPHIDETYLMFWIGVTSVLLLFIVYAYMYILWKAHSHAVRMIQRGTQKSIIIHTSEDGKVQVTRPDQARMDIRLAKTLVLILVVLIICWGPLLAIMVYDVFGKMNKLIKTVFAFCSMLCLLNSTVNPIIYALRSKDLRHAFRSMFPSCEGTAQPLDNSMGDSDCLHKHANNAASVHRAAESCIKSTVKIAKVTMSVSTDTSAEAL
Summary of the method: (§4)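 Radioligand displacement from human recombinant CB1 and CB2 protein by a [³H] ligand. Initial screen at two concentrations in duplicate, with values >100 nM estimated. Percent inhibition read at 100 nM. IC₅₀ taken from four-point concentration curves run in duplicate.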

[12] = (§5) Apparent permeability from apical to basolateral side in MDR expressing MDCK cells by LC-MS-MS analysis; assay type: ADME, cell-based, Canis lupus familiaris; settings: dog, MDCK-MDR1
Summary of the method: (§6)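 Permeability measured across MDR-MDCK kidney cell monolayers, giving apparent permeability (Papp) in the apical-to-basolateral and basolateral-to-apical directions.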

[13] = (§7) Apparent permeability from basolateral to apical side in MDR expressing MDCK cells by LC-MS-MS analysis; assay type: ADME, cell-based, Canis lupus familiaris; settings: dog, MDCK-MDR1
Summary of the method: as §6

Cannabinoid receptor 1 [14] = biological target: T1, Cannabinoid receptor 1; assay: Inverse agonist activity against CB1 receptor expressed in human CHO cells assessed as effect on forskolin-stimulated cAMP level; assay type: functional, cell-based
Cannabinoid receptor 2 = Cannabinoid receptor 2 (Homo sapiens, UniProt P34972); assay: Displacement of 3[H]ligand from recombinant human CB2 receptor
Sequence of Cannabinoid receptor 2 (P34972 whole entry): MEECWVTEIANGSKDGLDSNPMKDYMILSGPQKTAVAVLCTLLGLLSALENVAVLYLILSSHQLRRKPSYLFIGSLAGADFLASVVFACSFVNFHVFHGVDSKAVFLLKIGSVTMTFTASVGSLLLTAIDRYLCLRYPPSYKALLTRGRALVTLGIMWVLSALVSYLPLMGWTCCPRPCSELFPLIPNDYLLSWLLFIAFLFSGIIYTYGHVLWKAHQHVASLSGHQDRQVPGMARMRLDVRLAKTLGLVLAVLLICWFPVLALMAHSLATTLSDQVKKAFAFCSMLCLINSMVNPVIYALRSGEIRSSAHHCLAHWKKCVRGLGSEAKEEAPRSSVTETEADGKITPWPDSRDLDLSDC
Summary of the method: as §4

Mus musculus [15] = assay: Antidyslipidemic activity in DIO mouse model assessed as reduction in terminal fasting triglyceride level at 3 to 30 mg/kg, po for 21 days; assay type: functional; parameters: scale not given: the % may be the effect or the level left; settings: dose mg/kg 3-30
Summary of the method: as §3

Mus musculus [16] = assay: Antidyslipidemic activity in DIO mouse model assessed as reduction in terminal fasting triglyceride level at 30 mg/kg, po for 21 days; assay type: functional; parameters: scale not given: the % may be the effect or the level left
Summary of the method: as §3

Mus musculus [17] = assay: Antidyslipidemic activity in DIO mouse model assessed as reduction in terminal fasting triglyceride level at 3 mg/kg, po for 21 days; assay type: functional; parameters: scale not given: the % may be the effect or the level left
Summary of the method: as §3

MDCK [18] = assay: Efflux ratio of permeability from […] in MDR expressing MDCK cells; assay type: ADME, cell-based, Canis lupus familiaris; settings: dog, mdck
MDCK [19] = assay: as §5; assay type: ADME, cell-based, Canis lupus familiaris; settings: dog, mdck
Summary of the method: as §6

MDCK [20] = assay: as §7; assay type: ADME, cell-based, Canis lupus familiaris; settings: dog, mdck
Summary of the method: as §6

Sequence of Cannabinoid receptor 1 (Mus musculus) (P47746 whole entry): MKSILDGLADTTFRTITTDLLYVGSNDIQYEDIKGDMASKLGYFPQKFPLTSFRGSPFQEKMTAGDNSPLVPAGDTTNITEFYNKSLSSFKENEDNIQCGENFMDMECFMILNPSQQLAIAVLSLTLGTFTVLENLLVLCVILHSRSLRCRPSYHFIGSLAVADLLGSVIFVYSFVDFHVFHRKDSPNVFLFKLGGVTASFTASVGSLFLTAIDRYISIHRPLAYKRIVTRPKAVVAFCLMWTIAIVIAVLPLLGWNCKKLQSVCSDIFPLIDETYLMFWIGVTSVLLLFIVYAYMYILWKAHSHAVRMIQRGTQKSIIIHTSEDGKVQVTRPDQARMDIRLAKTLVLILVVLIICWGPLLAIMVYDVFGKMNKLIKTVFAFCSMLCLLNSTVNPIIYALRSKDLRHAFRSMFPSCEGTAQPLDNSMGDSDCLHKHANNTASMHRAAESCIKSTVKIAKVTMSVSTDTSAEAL

Row | SMILES | Occ [1] | Occ (Mus musculus [3]) | Occ (Mus musculus [4]) | Occ (Mus musculus [5]) | Activity (Mus musculus [7]) | Activity (Mus musculus [8]) | Activity (Mus musculus [9]) | Activity (Mus musculus [10]) | IC50 (Cannabinoid receptor 1 [11]) | IC50 (Cannabinoid receptor 2) | also measured
1 | Cc1c(C(=O)NN2CCCCC2)nn(-c2ccc(Cl)cc2Cl)c1-c1ccc(Cl)cc1 [RIMONABANT] | 87% | 100% | 12% | 10% | Active | Active | – | – | – | – | concentration at 1 h [2]: 1080 ng/g; concentration at 1 h [6]: 1200 ng/mL
2 | NC(=O)CN/C(=N\S(=O)(=O)c1ccc(Cl)cc1)N1CC(c2ccccc2)C(c2ccc(Cl)cc2)=N1 (racemic) [listing 1 of 2 here] | – | – | – | – | Active | Active | – | – | – | – | –
3 | NC(=O)CN/C(=N\S(=O)(=O)c1ccc(Cl)cc1)N1CC(c2ccccc2)C(c2ccc(Cl)cc2)=N1 (racemic) [listing 2 of 2 here] | – | – | – | – | – | – | 49% | 17% | 18 nM | 5000 nM | Papp A→B [12]: 1.8 ×10⁻⁶ cm/s; Papp B→A [13]: 60.5 ×10⁻⁶ cm/s; IC50 (Cannabinoid receptor 1 [14]): 18 nM; Activity (Mus musculus [15]): 26%
4 | CN/C(=N\S(=O)(=O)c1ccc(Cl)cc1)N1CC(c2ccccc2)C(c2ccc(Cl)cc2)=N1 (racemic) [RAC-IBIPINABANT] | 102% | 100% | 15% | 15% | – | – | 56% | 25% | – | – | Activity (Mus musculus [16]): 19%; Activity (Mus musculus [17]): 22%
5 | NC(=O)CNC(=O)CN/C(=N\S(=O)(=O)c1ccc(Cl)cc1)N1CC(c2ccccc2)C(c2ccc(Cl)cc2)=N1 (stereo unspecified) | – | – | – | – | – | – | – | – | 25 nM | > 5000 nM | Ratio (MDCK [18]): 112; Papp (MDCK [19]): 0.2 ucm/s; Papp (MDCK [20]): 22.3 ×10⁻⁶ cm/s
